# pIC50: −log10 of the molar value.
# What was measured:
# [1] = Drug level in C57BL/6J mouse feces treated with [6]-shogaol at 200 mg/kg, po by HPLC-ECD analysis relative to control; format: ADME, organism-based; design: dose 200 mg/kg, route oral; settings: in vivo
# How it was run: (§1)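 Female C57BL/6J mice gavaged once with 200 mg/kg in corn oil, or corn oil alone (n = 5 each). 24-h feces collected in metabolic cages. Feces extracted by sonication 90 min in MeOH/H2O (50/50) + 0.1% acetic acid, centrifuged, diluted fivefold. Analysed by HPLC with electrochemical array detection (Gemini C18, phosphate/acetonitrile/THF gradient), compared against vehicle controls.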
# [2] = Drug metabolism in human HCT116 cells assessed as retention time treated with 10 uM [6]-shogaol after 24 hrs by HPLC-ECD analysis; format: ADME, cell-based; settings: hct-116, 24 h
# How it was run: (§2)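 Cells (1.0 × 10⁶) attached 24 h in six-well plates, then exposed to 10 μM final in McCoy's 5A with 10% FBS. Extracted with equal volume acetonitrile, diluted 5-fold, analysed by HPLC with electrochemical detection.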
# [3] = Antioxidant activity assessed as DPPH radical scavenging activity; format: physicochemical
# [4] = Drug recovery in C57BL/6J mouse urine assessed as glucuronidated form of metabolite formation at 200 mg/kg, po by LC/MS analysis; format: ADME, organism-based; design: dose 200 mg/kg, route oral; settings: in vivo
# How it was run: (§3)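 Female C57BL/6J mice gavaged with 200 mg/kg in corn oil or vehicle (n = 5); 24-h urine collected in metabolic cages. 50 μl urine deproteinized with MeOH. Analysis with and without deconjugation.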
# HT-29 [5] = test: Drug metabolism in human HT-29 cells assessed as 1-(4'-hydroxy-3'-methoxyphenyl)-decan-3-ol formation at 10 uM by HPLC-ECD analysis; format: ADME, cell-based; settings: ht-29, 10 µM; how it was run: as §2
# HCT-116 [6] = test: Induction of apoptosis in human HCT116 cells assessed as apoptotic cells at 10 uM after 24 hrs by TUNEL assay; format: functional
# How it was run: (§4)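 HCT-116 or H-1299 cells seeded at 1.0 × 10⁵/well, after 24 h exposed for 24 h to compound (10–80 μM) or DMSO control. Cells were proteinase K-pretreated, formaldehyde-fixed, and slide-mounted for peroxidase TUNEL staining. Ten fields per slide counted at 400×; brown-nucleus cells given as percentage of total cells; mean ± S.E., n = 10.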
# [7] = Drug excretion in C57BL/6J mouse feces assessed as 1-(4'-hydroxy-3'-methoxyphenyl)-decan-3-one formation at 200 mg/kg, po by HPLC analysis relative to control; format: ADME, organism-based; design: dose 200 mg/kg, route oral; settings: in vivo; how it was run: as §1
# [8] = Drug metabolism in human HCT116 cells assessed as 1-(4'-hydroxy-3'-methoxyphenyl)-decan-3-one formation at 10 uM after 24 hrs by HPLC-ECD analysis; format: ADME, cell-based; settings: hct-116, 24 h; how it was run: as §2
# [9] = Drug metabolism in human HCT116 cells assessed as 1-(4'-hydroxy-3'-methoxyphenyl)-decan-3-ol formation at 10 uM after 24 hrs by HPLC-ECD analysis; format: ADME, cell-based; settings: hct-116, 24 h; how it was run: as §2
# [10] = Cytotoxicity against human H1299 cells assessed as growth inhibition after 24 hrs by MTT assay; format: functional, cell-based; settings: NCI-H1299, 24 h
# How it was run: (§5)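 Cells seeded at 3000/well, attached 24 h at 37°C, then exposed to test agents (0–80 μM, 0.1% DMSO final) for 24 h in McCoy's 5A with 10% FBS. Medium replaced with 2.41 mM MTT for 3 h at 37°C; formazan dissolved in DMSO, absorbance 550 nm. Viability as percentage of DMSO control; mean ± S.D., n = 6.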
# HT-29 [11] = test: Drug metabolism in human HT-29 cells assessed as 1-(4'-hydroxy-3'-methoxyphenyl)-decan-3-one formation at 10 uM by HPLC-ECD analysis; format: ADME, cell-based; settings: ht-29, 10 µM; how it was run: as §2
# [12] = Drug excretion in C57BL/6J mouse feces assessed as (2R)-2-amino-3-(3-hydroxy-1-(4-hydroxy-3-methoxyphenyl)decan-5-ylthio)propanoic acid formation at 200 mg/kg, po by HPLC-ECD analysis relative to control; format: ADME, organism-based; design: dose 200 mg/kg, route oral; settings: in vivo; how it was run: as §1
# [13] = Drug metabolism in mouse CL-13 cells assessed as 1-(4'-hydroxy-3'-methoxyphenyl)-decan-3-one formation at 10 uM by HPLC-ECD analysis; format: ADME, cell-based; settings: cl-13, 10 µM; how it was run: as §2
# [14] = Drug excretion in C57BL/6J mouse feces assessed as 2-((2R)-2-amino-3-(3-hydroxy-1-(4-hydroxy-3-methoxyphenyl)decan-5-ylthio)propanamido)acetic acid formation at 200 mg/kg, po by HPLC-ECD analysis relative to control; format: ADME, organism-based; design: dose 200 mg/kg, route oral; settings: in vivo; how it was run: as §1
# [15] = Drug excretion in C57BL/6J mouse feces assessed as (2R)-2-acetamido-3-(3-hydroxy-1-(4-hydroxy-3-methoxyphenyl)decan-5-ylthio)propanoic acid formation at 200 mg/kg, po by HPLC-ECD analysis relative to control; format: ADME, organism-based; design: dose 200 mg/kg, route oral; settings: in vivo; how it was run: as §1
# [16] = Drug excretion in C57BL/6J mouse feces assessed as 5-methylthio-1-(4'-hydroxy-3'-methoxyphenyl)-decan-3-one formation at 200 mg/kg, po by HPLC analysis relative to control; format: ADME, organism-based; design: dose 200 mg/kg, route oral; settings: in vivo; how it was run: as §1
# Plasma [17] = test: Drug metabolism in A/J mouse plasma assessed as sulfated form of metabolite formation at 200 mg/kg, po after 2 to 4 hrs by HPLC analysis; settings: in vivo
# NCI-H1299 [18] = test: Induction of apoptosis in human H1299 cells assessed as apoptotic cells at 20 uM after 24 hrs by TUNEL assay; format: functional; how it was run: as §4
# [19] = Drug recovery in C57BL/6J mouse urine assessed as sulfated form of metabolite formation at 200 mg/kg, po by LC/MS analysis; format: ADME, organism-based; design: dose 200 mg/kg, route oral; settings: in vivo; how it was run: as §3
# [20] = Drug excretion in C57BL/6J mouse feces assessed as 5-N-acetylcysteinyl-[6]-shogaol formation at 200 mg/kg, po by HPLC-ECD analysis relative to control; format: ADME, organism-based; design: dose 200 mg/kg, route oral; settings: in vivo; how it was run: as §1
# [21] = Drug metabolism in human HCT116 cells assessed as 1-(4'-hydroxy-3'-methoxyphenyl)-4-decen-3-ol formation at 10 uM after 24 hrs by HPLC-ECD analysis; format: ADME, cell-based; settings: hct-116, 24 h; how it was run: as §2
# [22] = Drug metabolism in mouse CL-13 cells assessed as 1-(4'-hydroxy-3'-methoxyphenyl)-decan-3-ol formation at 10 uM after 24 hrs by HPLC-ECD analysis; format: ADME, cell-based; settings: cl-13, 24 h; how it was run: as §2
# Plasma [23] = test: Drug metabolism in A/J mouse plasma assessed as glucuronidated form of metabolite formation at 200 mg/kg, po after 2 to 4 hrs by LC/MS analysis; settings: in vivo
# [24] = Drug excretion in C57BL/6J mouse feces assessed as 1-(4'-hydroxy-3'-methoxyphenyl)-4-decen-3-ol formation at 200 mg/kg, po by HPLC-ECD analysis relative to control; format: ADME, organism-based; design: dose 200 mg/kg, route oral; settings: in vivo; how it was run: as §1
# [25] = Drug recovery in C57BL/6J mouse urine assessed as sulfated form of metabolite formation at 200 mg/kg, po by HPLC-ECD analysis; format: ADME, organism-based; design: dose 200 mg/kg, route oral; settings: in vivo; how it was run: as §3
# HCT-116 [26] = test: Induction of apoptosis in human HCT116 cells assessed as apoptotic cells at 20 uM after 24 hrs by TUNEL assay; format: functional; how it was run: as §4
# [27] = Drug excretion in C57BL/6J mouse feces assessed as 5-methoxy-1-(4'-hydroxy-3'-methoxyphenyl)-decan-3-one formation at 200 mg/kg, po by HPLC-ECD analysis relative to control; format: ADME, organism-based; design: dose 200 mg/kg, route oral; settings: in vivo; how it was run: as §1
# Plasma [28] = test: Drug metabolism in C57BL/6J mouse plasma assessed as sulfated form of metabolite formation at 200 mg/kg, po after 2 to 4 hrs by LC/MS analysis; format: ADME, organism-based; design: dose 200 mg/kg, route oral; settings: in vivo
# [29] = Cytotoxicity against human HCT116 cells assessed as growth inhibition after 24 hrs by MTT assay; format: functional, cell-based; settings: HCT-116, 24 h; how it was run: as §5
# [30] = Drug excretion in C57BL/6J mouse feces assessed as 5-cysteinyl-[6]-shogaol formation at 200 mg/kg, po by HPLC-ECD analysis relative to control; format: ADME, organism-based; design: dose 200 mg/kg, route oral; settings: in vivo; how it was run: as §1
# Plasma [31] = test: Drug metabolism in A/J mouse plasma assessed as glucuronidated form of metabolite formation at 200 mg/kg, po after 2 to 4 hrs by HPLC-ECD analysis; settings: in vivo
# [32] = Drug recovery in C57BL/6J mouse urine assessed as glucuronidated form of metabolite formation at 200 mg/kg, po by HPLC-ECD analysis; format: ADME, organism-based; design: dose 200 mg/kg, route oral; settings: in vivo; how it was run: as §3
# [33] = Drug excretion in C57BL/6J mouse feces assessed as 5-methylthio-1-(4'-hydroxy-3'-methoxyphenyl)-decan-3-ol formation at 200 mg/kg, po by HPLC-ECD analysis relative to control; format: ADME, organism-based; design: dose 200 mg/kg, route oral; settings: in vivo; how it was run: as §1
# [34] = Drug metabolism in human H1299 cells assessed as 1-(4'-hydroxy-3'-methoxyphenyl)-decan-3-one formation at 10 uM after 24 hrs by HPLC-ECD analysis; format: ADME, cell-based; settings: nci-h1299, 24 h; how it was run: as §2
# [35] = Drug metabolism in human H1299 cells assessed as 1-(4'-hydroxy-3'-methoxyphenyl)-decan-3-ol formation at 10 uM after 24 hrs by HPLC-ECD analysis; format: ADME, cell-based; settings: nci-h1299, 24 h; how it was run: as §2
# NCI-H1299 [36] = test: Induction of apoptosis in human H1299 cells assessed as apoptotic cells at 10 uM after 24 hrs by TUNEL assay; format: functional; how it was run: as §4
# [37] = Drug excretion in C57BL/6J mouse feces assessed as 3',4'-dihydroxyphenyl-decan-3-one formation at 200 mg/kg, po by HPLC-ECD analysis relative to control; format: ADME, organism-based; design: dose 200 mg/kg, route oral; settings: in vivo; how it was run: as §1
# [38] = Drug excretion in C57BL/6J mouse feces assessed as 1-(4'-hydroxy-3'-methoxyphenyl)-decan-3-ol formation at 200 mg/kg, po by HPLC-ECD analysis relative to control; format: ADME, organism-based; design: dose 200 mg/kg, route oral; settings: in vivo; how it was run: as §1
smiles,measurement,setting,value
CCCCCC(CC(=O)CCc1ccc(O)c(OC)c1)SCC(N)C(=O)O (stereo not drawn),Drug excretion,[1],metabolite_detected
CCCCCC(CC(O)CCc1ccc(O)c(OC)c1)SC (stereo not drawn),Drug excretion,[1],metabolite_detected
CCCCCC(CC(=O)CCc1ccc(O)c(OC)c1)SC[C@H](NC(=O)CC[C@H](N)C(=O)O)C(=O)NCC(=O)O (stereo partly drawn),Retention_time,[2],14.5 min
CCCCCCCC(=O)CCc1ccc(O)c(O)c1,Drug excretion,[1],metabolite_detected
CCCCCC(CC(=O)CCc1ccc(O)c(OC)c1)SC (stereo not drawn),Drug excretion,[1],metabolite_detected
CCCCCCCCC[C@H](O)CC(=O)CCc1ccc(O)c(OC)c1,pIC50,[3],4.92
CCCCC[C@H](O)CC(=O)CCc1ccc(O)c(OC)c1 [GINGEROL],pIC50,[3],4.55
CCCCC/C=C/C(=O)CCc1ccc(O)c(OC)c1 [SHOGAOL],Drug recovery,[4],metabolite_detected
same,Drug metabolism,HT-29 [5],metabolite_detected
same,Activity,HCT-116 [6],10.3%
same,Drug excretion,[7],metabolite_detected
same,Drug metabolism,[8],metabolite_detected
same,Drug metabolism,[9],metabolite_detected
same,pIC50,[3],5.10
same,pIC50,[10],4.77
same,Drug metabolism,HT-29 [11],metabolite_detected
same,Drug excretion,[12],metabolite_detected
same,Drug metabolism,[13],metabolite_detected
same,Drug excretion,[14],metabolite_detected
same,Drug excretion,[15],metabolite_detected
same,Drug excretion,[16],metabolite_detected
same,Drug metabolism,Plasma [17],metabolite_detected
same,Activity,NCI-H1299 [18],31.6%
same,Drug recovery,[19],metabolite_detected
same,Drug excretion,[20],metabolite_detected
same,Drug metabolism,[21],metabolite_detected
same,Drug metabolism,[22],metabolite_detected
same,Drug metabolism,Plasma [23],metabolite_detected
same,Drug excretion,[24],metabolite_detected
same,Drug recovery,[25],metabolite_detected
same,Activity,HCT-116 [26],31.2%
same,Drug excretion,[27],metabolite_detected
same,Drug metabolism,Plasma [28],metabolite_detected
same,pIC50,[29],4.73
same,Drug excretion,[30],metabolite_detected
same,Drug metabolism,Plasma [31],metabolite_detected
same,Drug recovery,[32],metabolite_detected
same,Drug excretion,[33],metabolite_detected
same,Drug metabolism,[34],metabolite_detected
same,Drug metabolism,[35],metabolite_detected
same,Activity,NCI-H1299 [36],5.2%
same,Drug excretion,[37],metabolite_detected
same,Drug excretion,[38],metabolite_detected

# Reference: ChEMBL document CHEMBL3526065, “Metabolism of [6]-shogaol in mice and in cancer cells” (Drug Metab Dispos, 2012)
